Laboratory results: ChEMBL document CHEMBL1157378, “Role for cell density in antifungal drug resistance in Candida albicans biofilms” (2007)
In brackets after ≈: the same amount, converted by molar mass. Activity calls are given as the source filed them. The calls are words filed in the database; no cut-off is given here.

What was measured:
[1] = tested on: Candida albicans; test: Antimicrobial activity against Chk1 deficient Candida albicans CHK21 dissociated biofilms at cell density of 10^8 cells/ml after 48 hrs by XTT assay; type: functional; conditions: CHK21, 48 h
How it was run: (§1)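 Polystyrene-well biofilms (48 h, 37°C) washed, then broken up in 100 µl RPMI by scraping and aspiration. Cells used undiluted (about 2 x 10^8 cells/ml equivalent) or adjusted by A600 against a hemacytometer-calibrated yeast standard curve. Drug exposure at 37°C for 48 h (caspofungin 24 h), then XTT/menadione read at 490 nm.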

[2] = tested on: Candida albicans; test: Antimicrobial activity against Chk1 deficient Candida albicans CHK21 intact biofilms after 48 hrs by XTT assay; type: functional; conditions: CHK21, 48 h
How it was run: (§2)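 Biofilm seeded at 1 x 10^6 cells/ml in RPMI in polystyrene microtiter wells and grown 48 h at 37°C in a moist chamber. Washed once and drug added to the same well (twofold dilutions, 1,024 to 0.0313 µg/ml) for 48 h at 37°C (caspofungin 24 h). Read-out: XTT/menadione reduction at 490 nm.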

[3] = tested on: Candida albicans; test: Antimicrobial activity against Candida albicans SC5314 at 512 ug/ml at planktonic cell density of 5 x 10^7 cells/ml after 48 hrs by XTT assay; type: functional; conditions: SC5314, 48 h
[4] = tested on: Candida albicans; test: Antimicrobial activity against Candida albicans SC5314 dissociated biofilms grown on silicone-elastomer coated latex surface at cell density of 10^3 cells/ml at 0.25 to 8 ug/ml by XTT assay; type: functional, organism-based
How it was run: (§3)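 1-cm discs of denture acrylic, PVC catheter or silicone elastomer-coated latex catheter, ethylene-oxide sterilised. Seeded with 1 ml of 1 x 10^6 cells/ml, adhesion 90 min at 37°C, washed, grown 48 h at 37°C in RPMI. Biofilm scraped off, set to 1 x 10^3 or 1 x 10^8 cells/ml, exposed to fluconazole, read by XTT at 490 nm.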

[5] = tested on: Candida albicans; test: Antimicrobial activity against Candida albicans SC5314 dissociated biofilms grown on silicone-elastomer coated latex surface at cell density of 10^8 cells/ml at 0.25 to 8 ug/ml by XTT assay; type: functional, organism-based; how it was run: as §3
[6] = tested on: Candida albicans; test: Antimicrobial activity against Candida albicans SC5314 dissociated biofilms grown on polyvinylchloride catheter surface at cell density of 10^8 cells/ml at 0.25 to 8 ug/ml by XTT assay; type: functional, organism-based; how it was run: as §3
[7] = tested on: Candida albicans; test: Antimicrobial activity against Candida albicans GDH2346 intact biofilms after 48 hrs by XTT assay; type: functional; conditions: GDH2346, 48 h; how it was run: as §2
[8] = tested on: Candida albicans; test: Antimicrobial activity against Candida albicans FH1 at planktonic cell density of 10^3 cells/ml after 48 hrs by XTT assay; type: functional; conditions: FH1, 48 h
How it was run: (§4)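 YNB-grown yeast (50 mM glucose, room temperature, shaken, to ~2 x 10^8 cells/ml) washed into MOPS-buffered RPMI 1640 with L-glutamine and set to the stated density. Exposed to twofold serial drug dilutions (1,024 to 0.0313 µg/ml) at 37°C, 48 h (caspofungin 24 h), with drug-free controls. Read-out: XTT (0.5 g/liter) plus 1 µM menadione, formazan at 490 nm.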

[9] = tested on: Candida albicans; test: Antimicrobial activity against Candida albicans FH1 dissociated biofilms at cell density of 10^3 cells/ml after 48 hrs by XTT assay; type: functional; conditions: FH1, 48 h; how it was run: as §1
[10] = tested on: Candida albicans; test: Antimicrobial activity against Candida albicans FH1 dissociated biofilms at cell density of 10^8 cells/ml after 48 hrs by XTT assay; type: functional; conditions: FH1, 48 h; how it was run: as §1
[11] = tested on: Candida albicans; test: Antimicrobial activity against Candida albicans FH1 intact biofilms after 48 hrs by XTT assay; type: functional; conditions: FH1, 48 h; how it was run: as §2
[12] = tested on: Candida albicans; test: Antimicrobial activity against fluconazole-resistant Candida albicans FH5 at planktonic cell density of 10^8 cells/ml after 48 hrs by XTT assay; type: functional; conditions: FH5, 48 h; how it was run: as §4
[13] = tested on: Candida albicans; test: Antimicrobial activity against fluconazole-resistant Candida albicans FH5 dissociated biofilms at cell density of 10^8 cells/ml after 48 hrs by XTT assay; type: functional; conditions: FH5, 48 h; how it was run: as §1
[14] = tested on: Candida albicans; test: Antimicrobial activity against fluconazole-resistant Candida albicans FH5 intact biofilms after 48 hrs by XTT assay; type: functional; conditions: FH5, 48 h; how it was run: as §2
[15] = tested on: Candida albicans; test: Antimicrobial activity against Cdr1, Cdr2 and Mdr1 deficient Candida albicans DSY1050 at planktonic cell density of 10^3 cells/ml after 48 hrs by XTT assay; type: functional; conditions: DSY1050, 48 h; how it was run: as §4
[16] = tested on: Candida albicans; test: Antimicrobial activity against Cdr1, Cdr2 and Mdr1 deficient Candida albicans DSY1050 dissociated biofilms at cell density of 10^3 cells/ml after 48 hrs by XTT assay; type: functional; conditions: DSY1050, 48 h; how it was run: as §1
[17] = tested on: Candida albicans; test: Antimicrobial activity against Cdr1, Cdr2 and Mdr1 deficient Candida albicans DSY1050 dissociated biofilms at cell density of 10^8 cells/ml after 48 hrs by XTT assay; type: functional; conditions: DSY1050, 48 h; how it was run: as §1
[18] = tested on: Candida albicans; test: Antimicrobial activity against Candida albicans SC5314 dissociated biofilms grown on polymethylmethacrylate surface at cell density of 10^3 cells/ml at 0.25 to 8 ug/ml by XTT assay; type: functional, organism-based; how it was run: as §3
[19] = tested on: Candida albicans; test: Antimicrobial activity against Candida albicans SC5314 at planktonic cell density of 10^3 cells/ml after 48 hrs by XTT assay; type: functional; conditions: SC5314, 48 h; how it was run: as §4
[20] = tested on: Candida albicans; test: Antimicrobial activity against Candida albicans SC5314 at planktonic cell density of 10^8 cells/ml after 48 hrs by XTT assay; type: functional; conditions: SC5314, 48 h; how it was run: as §4
[21] = tested on: Candida albicans; test: Antimicrobial activity against Candida albicans SC5314 dissociated biofilms at cell density of 10^8 cells/ml after 48 hrs by XTT assay; type: functional; conditions: SC5314, 48 h; how it was run: as §1
[22] = tested on: Candida albicans; test: Antimicrobial activity against Candida albicans SC5314 intact biofilms after 48 hrs by XTT assay; type: functional; conditions: SC5314, 48 h; how it was run: as §2
[23] = tested on: Candida albicans; test: Antimicrobial activity against Candida albicans GDH2346 at planktonic cell density of 10^8 cells/ml after 48 hrs by XTT assay; type: functional; conditions: GDH2346, 48 h; how it was run: as §4
[24] = tested on: Candida albicans; test: Antimicrobial activity against Candida albicans GDH2346 dissociated biofilms at cell density of 10^3 cells/ml after 48 hrs by XTT assay; type: functional; conditions: GDH2346, 48 h; how it was run: as §1
[25] = tested on: Candida albicans; test: Antimicrobial activity against Candida albicans GDH2346 dissociated biofilms at cell density of 10^8 cells/ml after 48 hrs by XTT assay; type: functional; conditions: GDH2346, 48 h; how it was run: as §1
[26] = tested on: Candida albicans; test: Inhibition of metabolic activity in Candida albicans SC5314 at 32 ug/ml in presence of 2 ug/ml calcineurin pathway inhibitor FK506; type: functional; set-up: scale not given: the % may be the effect or the level left
How it was run: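 SC5314 fluconazole susceptibility tested with or without FK506. Cell suspension, drug and FK506 volumes set to the final concentrations in 200 µl. Incubation at 37°C for 48 h, then metabolic activity by XTT/menadione at 490 nm.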

[27] = tested on: Candida albicans; test: Antimicrobial activity against Candida albicans intact biofilms; type: functional
How it was run: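 Biofilm formed in polystyrene wells from 1 x 10^6 cells/ml, 48 h at 37°C in MOPS-buffered RPMI 1640, washed once. Intact biofilm exposed in the same well to twofold serial drug dilutions (1,024 to 0.0313 µg/ml) at 37°C for 48 h (caspofungin 24 h), with drug-free controls. Metabolic activity measured by XTT plus 1 µM menadione, absorbance at 490 nm.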

OC(Cn1cncn1)(Cn1cncn1)c1ccc(F)cc1F [FLUCONAZOLE]
MIC80 [1]: > 64 µg/mL | MIC80 [2]: > 64 µg/mL | inhibition at 512 µg/mL [3]: 40% | Activity [4]: Active | Activity [5]: inactive | Activity [6]: inactive | MIC80 [7]: > 512 µg/mL | MIC80 [8]: 4 µg/mL (≈ 13.1 µM) | MIC80 [9]: 2 µg/mL (≈ 6.53 µM) | MIC80 [10]: > 512 µg/mL | MIC80 [11]: > 512 µg/mL | MIC80 [12]: > 512 µg/mL | MIC80 [13]: > 512 µg/mL | MIC80 [14]: > 512 µg/mL | MIC80 [15]: 0.25 µg/mL (≈ 0.816 µM) | MIC80 [16]: 0.125 µg/mL (≈ 0.408 µM) | MIC80 [17]: > 64 µg/mL | Activity [18]: Active | MIC80 [19]: 0.5 µg/mL (≈ 1.63 µM) | MIC80 [20]: > 256 µg/mL | MIC80 [21]: > 256 µg/mL | MIC80 [22]: > 512 µg/mL | MIC80 [23]: > 512 µg/mL | MIC80 [24]: 0.25 µg/mL (≈ 0.816 µM) | MIC80 [25]: > 64 µg/mL | Activity [26]: 17% | MIC [27]: > 1020 µg/mL
